Reference: ChEMBL document CHEMBL4330063, “New naphthopyran analogues of LY290181 as potential tumor vascular-disrupting agents” (Eur J Med Chem, 2019)
Active and inactive are the calls of the source. The calls are words filed in the database; no cut-off is given here.

What was measured:
[1] = tested on: Chorioallantoic membrane; assay: Antiangiogenic activity in Leghorn chicken embryo chorioallantoic membrane assessed as effect on blood vessel length at 5 nmol after 6 hrs by light microscopic analysis; assay type: functional, tissue-based; settings: Gallus gallus
Summary of the method: (§1)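 Fertilized chicken eggs, CAM assay. Compound was applied topically into a small silicon foil ring placed on the CAM. The membrane and its extraembryonal blood vessels were monitored over 24 h, with observations at 6 h and 24 h post application.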

[2] = tested on: Chorioallantoic membrane; assay: Antiangiogenic activity in Leghorn chicken embryo chorioallantoic membrane assessed as disruption of smaller blood vessels at 5 nmol after 24 hrs by light microscopic analysis; assay type: functional, tissue-based; settings: Gallus gallus; summary of the method: as §1
[3] = tested on: Chorioallantoic membrane; assay: Antiangiogenic activity in Leghorn chicken embryo chorioallantoic membrane assessed as induction of hemorrhages at 5 nmol after 24 hrs by light microscopic analysis; assay type: functional, tissue-based; settings: Gallus gallus; summary of the method: as §1
[4] = tested on: Chorioallantoic membrane; assay: Antiangiogenic activity in Leghorn chicken embryo chorioallantoic membrane assessed as reduction in blood vessel area at 5 nmol after 6 hrs by light microscopic analysis relative to control; assay type: functional, tissue-based; design: scale not given: the % may be the effect or the level left; settings: Gallus gallus
Summary of the method: (§2)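 The CAM assay was run with topical application into a silicon foil ring atop the CAM of fertilized chicken eggs. Area covered by blood vessels was quantified by fractal analysis relative to control.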

[5] = tested on: Chorioallantoic membrane; assay: Antiangiogenic activity in Leghorn chicken embryo chorioallantoic membrane assessed as induction of hemorrhages at 5 nmol after 6 hrs by light microscopic analysis; assay type: functional, tissue-based; settings: Gallus gallus; summary of the method: as §1
[6] = tested on: Chorioallantoic membrane; assay: Antiangiogenic activity in Leghorn chicken embryo chorioallantoic membrane assessed as reduction in diameter of main blood vessel at 5 nmol after 24 hrs by light microscopic analysis; assay type: functional, tissue-based; settings: Gallus gallus; summary of the method: as §1
[7] = tested on: A2780; assay: Antivascular activity against human A2780 cells xenografted in nude mouse assessed as induction of hemorrhages at tumor core at 100 mg/kg administered on every other day and measured after 24 hrs by H and E staining based histopathological analysis; assay type: functional, organism-based
[8] = tested on: A2780cis; assay: Antitumor activity against human A2780cis xenografted in nude mouse at 60 mg/kg, ip administered on day 0, 4, 11 and 16; assay type: functional, organism-based
[9] = tested on: Chorioallantoic membrane; assay: Antiangiogenic activity in Leghorn chicken embryo chorioallantoic membrane assessed as disruption of smaller blood vessels at 5 nmol after 6 hrs by light microscopic analysis; assay type: functional, tissue-based; settings: Gallus gallus; summary of the method: as §1
[10] = tested on: A2780; assay: Antivascular activity against human A2780 cells xenografted in nude mouse assessed as induction of necrosis at tumor core at 100 mg/kg […] and measured after 24 hrs by H and E staining based histopathological analysis; assay type: functional, organism-based
Summary of the method: (§3)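 Mice bore A2780 tumor xenografts. Compound was formulated in tween80/ethanol (1:1) and injected as single doses. Tumors were inspected for discoloration as a sign of vascular disruption, and treated tumors were examined histologically for hemorrhage and necrosis.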

[11] = tested on: A2780; assay: Antivascular activity against human A2780 cells xenografted in nude mouse assessed as tumor discoloration at 200 mg/kg administered on every other day and measured after 24 hrs; assay type: functional, organism-based; settings: in the assay text read “administered as single dose” for “administered on every other day”; summary of the method: as §3
[12] = tested on: Chorioallantoic membrane; assay: Antiangiogenic activity in Leghorn chicken embryo chorioallantoic membrane assessed as induction of hemorrhages at 10 nmol after 24 hrs by light microscopic analysis; assay type: functional, tissue-based; settings: Gallus gallus; summary of the method: as §1
[13] = tested on: Chorioallantoic membrane; assay: Antiangiogenic activity in Leghorn chicken embryo chorioallantoic membrane assessed as disruption of smaller blood vessels at 10 nmol after 6 hrs by light microscopic analysis; assay type: functional, tissue-based; settings: Gallus gallus; summary of the method: as §1
[14] = tested on: Chorioallantoic membrane; assay: Antiangiogenic activity in Leghorn chicken embryo chorioallantoic membrane assessed as reduction in blood vessel area at 10 nmol after 6 hrs by light microscopic analysis relative to control; assay type: functional, tissue-based; design: scale not given: the % may be the effect or the level left; settings: Gallus gallus; summary of the method: as §2
[15] = tested on: Chorioallantoic membrane; assay: Antiangiogenic activity in Leghorn chicken embryo chorioallantoic membrane assessed as induction of hemorrhages at 10 nmol after 6 hrs by light microscopic analysis; assay type: functional, tissue-based; settings: Gallus gallus; summary of the method: as §1
[16] = tested on: Chorioallantoic membrane; assay: Antiangiogenic activity in Leghorn chicken embryo chorioallantoic membrane assessed as reduction in diameter of main blood vessel at 10 nmol after 24 hrs by light microscopic analysis; assay type: functional, tissue-based; settings: Gallus gallus; summary of the method: as §1
[17] = tested on: Chorioallantoic membrane; assay: Antiangiogenic activity in Leghorn chicken embryo chorioallantoic membrane assessed as disruption of smaller blood vessels at 10 nmol after 24 hrs by light microscopic analysis; assay type: functional, tissue-based; settings: Gallus gallus; summary of the method: as §1
[18] = tested on: Chorioallantoic membrane; assay: Antiangiogenic activity in Leghorn chicken embryo chorioallantoic membrane assessed as effect on blood vessel length at 10 nmol after 6 hrs by light microscopic analysis; assay type: functional, tissue-based; settings: Gallus gallus; summary of the method: as §1

Structure (SMILES)	Activity [1]	Activity [2]	Activity [3]	Activity [4]	Activity [5]	Activity [6]	Activity [7]	Activity [8]	Activity [9]	Activity [10]	Activity [11]	Activity [12]	Activity [13]	Activity [14]	Activity [15]	Activity [16]	Activity [17]	Activity [18]
N#CC1=C(N)Oc2c(ccc3ccccc23)C1c1cc(F)cc(F)c1 (stereo not drawn)	Active	inactive	inactive	59%	Active	Active	Active	Active	Active	Active	–	–	–	–	–	–	–	–
N#CC1=C(N)Oc2c(ccc3ccccc23)C1c1cccc([N+](=O)[O-])c1 (stereo not drawn)	–	–	–	–	–	–	–	–	–	–	inactive	inactive	Active	32%	Active	Active	inactive	Active
